Data on 4 molecules can be found in ChEMBL document CHEMBL1795318, “Development of tetrahydroisoquinoline-based hydroxamic acid derivatives: potent histone deacetylase inhibitors with marked in vitro and in vivo antitumor activities” (J Med Chem, 2011).

For series [1], the system named is MDA-MB-231. The series is described as follows: Cell cycle arrest in human MDA-MB-231 cells assessed as accumulation at G2 phase at 2 to 5 uM after 48 hrs by flow cytometry analysis. The series is classed as functional, cell-based.
In series [2] the target is Histone deacetylase. The series is described as follows: Inhibition of HDAC in human HeLa cell nuclear extract after 30 mins by fluorescence microplate reader. The series is classed as protein assay.
The target of series [3] is T1, Protein deacetylase HDAC6 (Homo sapiens, UniProt Q9UBN7).
T1 sequence (Q9UBN7 whole entry): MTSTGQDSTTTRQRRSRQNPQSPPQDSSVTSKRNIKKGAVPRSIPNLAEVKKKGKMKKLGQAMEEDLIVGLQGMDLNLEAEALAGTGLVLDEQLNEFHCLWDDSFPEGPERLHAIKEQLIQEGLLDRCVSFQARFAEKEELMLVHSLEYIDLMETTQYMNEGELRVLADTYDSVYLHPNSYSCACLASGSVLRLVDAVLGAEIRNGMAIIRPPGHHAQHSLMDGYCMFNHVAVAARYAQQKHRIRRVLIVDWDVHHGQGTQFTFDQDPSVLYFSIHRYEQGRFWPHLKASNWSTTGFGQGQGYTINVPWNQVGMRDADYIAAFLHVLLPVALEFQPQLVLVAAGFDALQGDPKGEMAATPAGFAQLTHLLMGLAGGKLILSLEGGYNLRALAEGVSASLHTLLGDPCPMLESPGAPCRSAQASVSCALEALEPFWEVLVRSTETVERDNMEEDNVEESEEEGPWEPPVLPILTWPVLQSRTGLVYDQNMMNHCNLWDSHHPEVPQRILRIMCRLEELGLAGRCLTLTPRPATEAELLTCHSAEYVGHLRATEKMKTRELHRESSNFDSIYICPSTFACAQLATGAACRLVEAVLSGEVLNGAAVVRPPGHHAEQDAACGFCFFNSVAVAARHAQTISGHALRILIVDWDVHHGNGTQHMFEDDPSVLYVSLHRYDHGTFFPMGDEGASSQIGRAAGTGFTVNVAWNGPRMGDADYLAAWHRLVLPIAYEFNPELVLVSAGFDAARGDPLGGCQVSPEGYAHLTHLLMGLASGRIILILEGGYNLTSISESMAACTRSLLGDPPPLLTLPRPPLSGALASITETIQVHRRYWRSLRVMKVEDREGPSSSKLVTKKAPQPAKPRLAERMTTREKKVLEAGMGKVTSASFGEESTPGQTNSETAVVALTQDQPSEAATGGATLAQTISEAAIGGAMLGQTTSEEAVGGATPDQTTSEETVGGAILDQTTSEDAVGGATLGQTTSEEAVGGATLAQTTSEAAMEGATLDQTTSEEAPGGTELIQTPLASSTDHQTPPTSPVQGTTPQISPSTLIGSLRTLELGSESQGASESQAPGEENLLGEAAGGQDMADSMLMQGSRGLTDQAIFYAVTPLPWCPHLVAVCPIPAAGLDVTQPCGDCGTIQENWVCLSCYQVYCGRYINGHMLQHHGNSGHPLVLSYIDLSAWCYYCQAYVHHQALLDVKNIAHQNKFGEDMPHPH
The series is described as follows: Inhibition of HDAC6 in human HeLa cell nuclear extract after 30 mins by fluorescence microplate reader.

The test system of series [4] is Mus musculus. The series is described as follows: Toxicity in human MDA-MB-231 cells xenografted athymic nude mouse assessed as signs of toxicity at 90 mg/kg, ip qd for 21 days. The series is classed as organism-based. More on the design: dose 90 mg/kg, route intraperitoneal. The conditions noted are these: in vivo, 504 h. For orientation: In xenograft studies the graft and the host belong to different species.

Series [5] concerns A549. The series is described as follows: Cytotoxicity against human A549 cells after 48 hrs by MTT assay. Format: functional, cell-based. The conditions noted are these: A549, 48 h. In short, it runs like this: (§1)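 Cells kept in RPMI1640 with 10% FBS, 37 °C, 5% CO₂; seeded day before dosing, grown ≥4 h, treated with a concentration series for 48 h. MTT 0.5% solution added, 4 h further; formazan dissolved in DMSO 15 min, absorbance at 570 nm. Mean of three experiments.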
Background: Tetrazolium dyes change colour on reduction, which living cells bring about.

Series [6] in a line: Cytotoxicity against human ES2 cells after 48 hrs by MTT assay. The series is classed as functional, cell-based. The conditions noted are these: ES-2, 48 h.
The nature of series [7]: Cytotoxicity against human fibroblasts after 48 hrs by MTT assay. Format: cell-based. The conditions noted are these: fibroblast. In short, it runs like this:
as §1

Series [8] deals with MDA-MB-231. The series is described as follows: Cytotoxicity against human MDA-MB-231 cells after 48 hrs by MTT assay. Format: functional, cell-based. The conditions noted are these: MDA-MB-231, 48 h.
Series [9] relates to MDA-MB-231. The series is described as follows: Cell cycle arrest in human MDA-MB-231 cells assessed as accumulation at G1 phase at 0.5 uM after 48 hrs by flow cytometry analysis. Format: functional, cell-based. For orientation: In flow cytometry, cells or beads pass a laser one at a time.
The test system of series [10] is Mus musculus. The series is described as follows: Toxicity in human MDA-MB-231 cells xenografted athymic nude mouse assessed as change in body weight at 90 mg/kg, ip qd for 21 days. More on the design: dose 90 mg/kg, route intraperitoneal. The conditions noted are these: in vivo, 504 h. Format: organism-based.
Series [11] relates to K562. The series is described as follows: Cytotoxicity against human K562 cells after 48 hrs by MTT assay. Format: functional, cell-based. The conditions noted are these: K562, 48 h.
Series [12] has as its system MDA-MB-231. The series is described as follows: Antitumor activity against human MDA-MB-231 cells xenografted in athymic nude mouse assessed as tumor growth inhibition at 90 mg/kg, ip qd for 21 days. The series is classed as functional. The conditions noted are these: route intraperitoneal.
In series [13] the test system is HeLa. The series is described as follows: Cytotoxicity against human HeLa cells after 48 hrs by MTT assay. The series is classed as functional, cell-based.
In series [14] the target is T2, Histone deacetylase 8 (Homo sapiens, UniProt Q9BY41).
T2 sequence (Q9BY41 whole entry): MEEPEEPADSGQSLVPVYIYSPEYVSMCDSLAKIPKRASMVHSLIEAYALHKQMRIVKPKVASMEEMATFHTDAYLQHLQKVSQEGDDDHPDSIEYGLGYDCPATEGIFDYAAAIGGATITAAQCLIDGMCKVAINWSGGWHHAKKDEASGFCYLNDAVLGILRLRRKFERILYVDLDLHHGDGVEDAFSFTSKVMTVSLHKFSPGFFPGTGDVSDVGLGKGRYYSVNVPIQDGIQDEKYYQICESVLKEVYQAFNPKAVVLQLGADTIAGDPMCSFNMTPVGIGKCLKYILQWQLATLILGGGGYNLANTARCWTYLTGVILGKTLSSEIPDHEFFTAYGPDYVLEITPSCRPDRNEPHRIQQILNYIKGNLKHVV
The series is described as follows: Inhibition of HDAC8 after 30 mins by fluorescence microplate reader. In short, it runs like this: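 HDAC8 mixed with compound at various concentrations, fluorogenic substrate added, 37 °C for 30 min; stopped with developer containing trypsin and TSA. Fluorescence read after 20 min (ex 390/em 460 nm); inhibition relative to control wells, IC50 by regression of concentration/inhibition data; mean ± SD of at least three determinations.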

Series [15] relates to HL-60. The series is described as follows: Cytotoxicity against human HL60 cells after 48 hrs by MTT assay. The series is classed as functional, cell-based. The conditions noted are these: HL-60, 48 h.
In series [16] the test system is MDA-MB-231. The series is described as follows: Antitumor activity against human MDA-MB-231 cells xenografted in athymic nude mouse assessed as tumor growth delay at 90 mg/kg, ip qd for 21 days. The series is classed as functional, organism-based. More on the design: dose 90 mg/kg.
The test system of series [17] is NB-4. The series is described as follows: Cytotoxicity against human NB4 cells after 48 hrs by MTT assay. The conditions noted are these: NB-4, 48 h. The series is classed as functional, cell-based.

The source made the active and inactive calls. The rule behind the calls is not given here.

Usually IC50 stands for the point on the concentration scale where inhibition reaches its midpoint. The low end stands for greater potency in that assay, the high end for weaker potency in that assay. A word on the T/C: it is the result in the treated group divided by that in the control group, in per cent. For `CC[C@H](C)[C@H](NC(=O)OC(C)(C)C)C(=O)N1Cc2cc(OCC(=O)NO)ccc2C[C@H]1C(=O)Nc1ccc(OC)cc1`, the result in series [1], in series [9] and in series [16] was Active. The IC50 stood at 58 nM in [2]; 47 nM in series [3]; 940 nM in series [5]; 5000 nM in series [6]; 790 nM in series [8]; 1470 nM in [11]. Further, the IC50 in series [13] amounted to 37100 nM; in [14], 139 nM; in series [15], 47600 nM; in [17], 1500 nM. Moreover, the Activity result is reported as “Non-toxic” in series [4], “Toxic” in series [7] and “Non-toxic” in series [10]. Moreover, the T/C in series [12] amounted to 63%.

Turning to `CC[C@H](C)[C@@H](CN1Cc2cc(OCC(=O)NO)ccc2C[C@H]1C(=O)Nc1ccc(OC)cc1)NC(=O)CC(C)(C)C`, the IC50 in series [2] was 297 nM; in series [3], 158 nM; in series [8], 2540 nM; in series [11] it was 10000 nM; in [13], 63500 nM; in series [14] it was 333 nM. Further, the IC50 in [15] amounted to 25700 nM; in [17] it was 5570 nM. The T/C in [12] is given as 87%. Also, the outcome in series [16] was Active.

For `O=C(CCCCCCC(=O)Nc1ccccc1)NO` [VORINOSTAT], the Activity entry in series [4] and in [10] was “Non-toxic” in each case. For the same molecule, half-maximal inhibition in series [5] (IC50) was put at 740 nM. Further, the outcome in series [16] was Active.

As to `CC[C@H](C)[C@@H](CN1Cc2cc(OCC(=O)NO)ccc2C[C@H]1C(=O)Nc1ccc(OC)cc1)NC(=O)OC(C)(C)C`, the outcome in [1], in series [9] and in series [16] was Active. For the same molecule, the IC50 in series [2] is 447 nM; in [3] it was 94 nM; in series [6] it was 7200 nM; in series [8] it was 2200 nM; in series [11], 7000 nM; in [13], 29200 nM. The IC50 came out at 263 nM in series [14], 42700 nM in series [15] and 3870 nM in series [17]. The T/C in series [12] was 47%.
